# Bioassay records: PubChem, several laboratories
# Only some compounds are listed: those with a hit (about 1.8% of all), similar ones and a draw of the others.
# SUMO HTRF inh: blocks human SUMOylation mediated by UBC9; HTRF SUMOylation assay, SAE1/SAE2 + UBC9, in vitro; P63279; inhibition, % at 35 µM; 0.36% of 290,000 active; in the data active = inhibition above about 50%, passing the limit was not always enough; inconclusive = no clear call, values can overlap the other calls
# Target sequence (P63279 whole entry, looked up): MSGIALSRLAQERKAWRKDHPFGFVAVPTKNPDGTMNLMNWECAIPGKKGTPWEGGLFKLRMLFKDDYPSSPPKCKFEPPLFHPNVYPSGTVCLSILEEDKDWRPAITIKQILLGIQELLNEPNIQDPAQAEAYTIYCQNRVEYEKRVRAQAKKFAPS
# PABP1 MLLE inh: inhibitors of microRNA-mediated deadenylation, human PABP1 MLLE binding; P11940; GST-MLLE / FITC-PAM2 fluorescence polarization; inhibition, % at 20 µM; 0.36% of 360,000 active; in the data active = inhibition above about 35%, passing the limit was not always enough;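 also: plate controls were DMSO wells with GST-MLLE for no effect and wells lacking GST-MLLE protein for full effect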
# HCV core dimer: blocks dimerization of HCV core protein. inhibition, % at 5 µM. 0.33% of 300,000 active. TR-FRET GST/Flag-core106 dimerization, 1536-well. AID 1899;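 active = inhibition above the mean of all tested compounds plus 3 SD, set per screening campaign, cut at about 45% in these data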
#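 test system = GST/Flag-tagged HCV core106 proteins | probe or stimulus = Eu donor and XL665 acceptor anti-tag antibodies | times = compound-protein-antibody incubation 4 h at 22.5 °C | signal = TR-FRET, excitation 340 nm, emission 617 and 671 nm | measure = percent inhibition of core106 dimerization signal | controls = wells lacking GST-core106 and wells with excess unlabelled core106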
# PABP polyA inh: PABP-poly(A) binding inhibition | P11940 | PABP-poly(A) RNA binding, fluorescence polarization | calls only at 35 µM | 1% of 290,000 active;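 also: calls also rest on retests at 20 µM and on dose response follow-up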
# eIF4H inh: inhibitors of RNA binding by human eIF4H | inhibition, % at 35 µM | 0.94% of 290,000 active | Q15056 | eIF4H fluorescence polarization binding assay;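 also: calls also rest on retests at 20 µM and on dose response follow-up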
# eIF4E-4G inh: eIF4E/eIF4G interaction inhibition in translation initiation; P63073+Q04637; TR-FRET eIF4E-eIF4GI(517-606) binding, 2 h; inhibition, % at 21.7 µM; 0.37% of 220,000 active;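 active = inhibition above about 30%, limit read from the data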;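 also: 0% = full FRET control wells and 100% = background wells lacking eIF4GI fragment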
# * marks the source's active call; other numbers are inactive results; i = inactive; ? = inconclusive; . = no result shown; + = active, no number. Unless noted, no rule for the calls is given here.
SMILES,SUMO HTRF inh,PABP1 MLLE inh,HCV core dimer,PABP polyA inh,eIF4H inh,eIF4E-4G inh
CC/C(=N\Nc1cccc2ccccc12)c1c(O)[nH]c(=O)[nH]c1=O,21.8,-9.2,7.2,i,54.1*,3.5
CC1C(=O)CC2(C(C)C)CC12 (configuration not stated),.,2.0,.,.,.,.
CCN1C(=O)CC(=O)N(CC)C1=S,.,-8.4,.,.,.,.
CCCCCCNC(=O)N[C@H](Cc1ccc(O)cc1)C(=O)NCCC[C@H]1CN2C(=NC[C@H]2CCC)N1CC1CCC1,9.2,.,-17.4,i,-12.6,55.8*
CSCCC(c1nnnn1-c1ccc2c(c1)OCCO2)N1CCC(n2c(=O)[nH]c3ccccc32)CC1 (configuration not stated),.,14.4,.,.,.,.
O=c1cc(C(F)(F)F)c2cc3c4c(c2o1)CCCN4CCC3,18.3,i,5.5,+,?,-1.1
CCCCn1nnnc1C(CCSC)N1CCC2(CC1)C(=O)NCN2c1ccccc1 (configuration not stated),.,4.5,.,.,.,.
Cn1cccc1/C=C1\C(=O)NC(=O)N(Cc2ccccc2)C1=O,14.6,-16.5,5.0,+,?,-6.0
O=C1NC(=O)N(Cc2ccco2)C(=O)/C1=C/c1cccn1CCOc1ccccc1Cl,65.6*,-29.3,17.4,+,?,0.1
O=c1[nH]c(=S)[nH]c(O)c1N=Nc1ccc2c(c1)OCO2,0.9,-34.2,-0.9,i,53.1*,5.7
COc1cc(/C=C/c2nc3ccccc3c(=O)n2-c2cccc(O)c2)ccc1O,51.3*,-63.2,2.9,i,24.2,10.5
Cc1cccc(N2C(=O)NC(=O)/C(=C\c3ccc4c(c3)CCCN4Cc3ccccc3)C2=O)c1,4.9,-94.2,21.4,i,?,4.5
CCC1([N+](=O)[O-])COP(N)(=O)OC1 (configuration not stated),.,-3.8,.,.,.,.
O=C1NC(=O)C(=Cc2cc3c(cc2[N+](=O)[O-])OCO3)C(=O)N1,98.6*,29.5,1.7,+,97.6*,2.2
COc1cccc(N2C(=O)CC(=O)NC2=O)c1,11.5,-15.4,1.5,+,76.6*,4.0
CCC1(CC)C(=O)NC(=O)N(CCc2ccccn2)C1=O,.,11.8,.,.,.,.
Cc1ccccc1-n1c(O)c(/C=N/NC(=O)c2ccncc2)c(=O)[nH]c1=O,-14.4,0.1,-0.2,i,28.2,1.9
O=C(Cc1ccccc1)N1CCN(Cc2ccc(Cl)cc2)CC1,.,-6.2,.,.,.,.
Cn1cccc1/C=C1/C(=O)NC(=O)N(Cc2ccc(F)cc2)C1=O,19.6,-19.7,-2.0,+,?,6.0
Cc1cc2c(C(F)(F)F)cc(=O)oc2c2c1NCCC2,18.3,40.7,6.0,?,?,-12.2
Cn1cccc1/C=C1/C(=O)NC(=S)N(Cc2ccc(F)cc2)C1=O,16.3,-24.6,66.3*,i,41.0,9.3
CC1=C(O)C(=O)C=C2C1=CC=C1C2(C)CCC2(C)C3CC(C)(C(=O)O)CCC3(C)CCC12C (configuration not stated),.,21.8,.,.,.,.
CCC(C)N1C(=O)/C(=C/c2ccc3c(c2)CCN3CCCCl)C(=O)NC1=S (configuration not stated),-0.3,-68.0,71.5*,i,34.3,6.0
CC(C)c1ccc(N2C(=O)CC(=O)NC2=O)cc1,-12.9,-47.3,10.0,+,?,.
O=C1NC(=O)C(=Cc2ccccc2[N+](=O)[O-])C(=O)N1,.,30.9,.,.,.,.
SMILES,SUMO HTRF inh,PABP1 MLLE inh,HCV core dimer,PABP polyA inh,eIF4H inh,eIF4E-4G inh
COC(=O)C1=C(C(=O)OC)C2OC1c1cc3ccccc3cc12,.,22.5,.,.,.,.
CS(=O)(=O)c1ccc(C2=C(CNC(=O)c3nccs3)[C@H]3CC[C@@H](C2)N3Cc2ccco2)cc1,.,4.4,.,.,.,.
O=C1CC(=O)N(c2ccc(Cl)cc2)C(=O)N1,11.8,-37.7,8.6,i,-7.9,.
Cc1cc(C)c(-n2c(O)c(/C=N/NC(=O)c3ccncc3)c(=O)[nH]c2=O)c(C)c1,23.0,-23.6,6.5,+,57.3*,7.0
Fc1cccc(-c2ccc3c(c2)CN(C(=S)NCCc2ccccc2)Cc2cnnn2-3)c1,.,-100.7,.,.,.,.
CN1CCN(c2ccc3nccnc3c2)CC1,58.4*,2.2,-3.0,i,20.5,1.0
CCOC(=O)C1SC2(C(F)(F)F)CC1(O)c1c(C)cc(C)nc1O2 (configuration not stated),-1.7,59.6*,-2.0,i,-7.1,-0.4
COc1ccc2c(c1)NP(=S)(Oc1ccccc1)N2 (configuration not stated),52.8*,31.6,8.4,+,89.2*,3.7
COc1ccc(-n2nnnc2C(c2cccs2)N2CCC(n3c(=O)[nH]c4ccccc43)CC2)cc1 (configuration not stated),.,-5.1,.,.,.,.
O=C1c2ccccc2-c2cc3ccccc3cc21,.,46.2*,.,.,.,.
CCC(C)N=Cc1c(O)n(-c2ccccc2)c(=O)[nH]c1=O (configuration not stated),3.4,45.6*,0.1,i,-4.8,0.9
CCN1C(=O)NC(=O)/C(=C\c2cn(CC(=O)O)c3ccccc23)C1=O,-7.9,.,3.0,?,?,.
O=C1C=C(N2CC2)c2ccccc2C1=O,.,35.5,.,.,.,.
O=C(O)Cn1cc(/C=C2\C(=O)NC(=O)N(Cc3ccco3)C2=O)c2ccccc21,34.8,-26.6,12.4,+,?,3.0
O=[N+]([O-])c1ccc(N2CCOCC2)c2c1no[n+]2[O-],.,17.5,.,.,.,.
O=C1c2ccccc2-c2cccc3cccc1c23,.,55.1*,.,.,.,.
CC(=O)Nc1ccc(CC(=O)N2CCN(Cc3ccccc3)CC2)cc1,16.1,2.3,-6.4,+,81.7*,.
COc1ccc(OC)c(N=Cc2c(O)n(Cc3ccccc3)c(=S)[nH]c2=O)c1,36.3,-30.0,9.4,+,35.0*,-1.1
S=P(NCCSCc1ccccc1)(N1CC1)N1CC1,.,0.1,.,.,.,.
CCOc1cccc(N2C(=O)CC(=O)NC2=O)c1,4.9,-23.6,-4.4,i,32.4,2.6
O=C(NC(=S)N1C[C@H]2C[C@H](C1)c1cccc(=O)n1C2)c1ccc(Cl)cc1,-5.2,42.4*,1.2,i,4.0,.
CC/C(=N\Nc1ccccc1)c1c(O)[nH]c(=O)[nH]c1=O,5.8,-121.9,3.4,i,5.3,-3.1
C=CCn1c(O)c(C=Nc2ccc(N(CC)CC)cc2)c(=O)[nH]c1=O,10.6,-6.2,0.2,+,53.8*,-19.4
COc1cc(/C=C/c2nc3ccccc3c(=O)n2-c2ccccc2O)ccc1O,-9.1,-38.2,11.7,i,-1.8,.
Cn1cccc1/C=C1/C(=O)NC(=O)N(Cc2ccccc2)C1=O,4.2,-9.7,-7.1,i,?,4.5
COc1cc(N2CCOCC2)ccc1/C=C1\C(=O)NC(=O)N(C2CCCCC2)C1=O,13.8,-20.3,-1.1,i,?,0.8
CCN1C(=O)NC(=O)/C(=C\c2ccc(N3CCOCC3)cc2OC)C1=O,-1.6,.,2.8,+,?,-0.8
